Measured values taken from PubChem BioAssay AID624038 (The Scripps Research Institute Molecular Screening Center, 2012).
Out of some 360,000 compounds screened, about 1,100 (0.31%) were called active. The sample holds actives, similar compounds and a random draw of the others, so the mix is not that of the screen. Values without a mark were called inactive.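 How the source made its calls: active means activation above the run cutoff, the mean activation of all test compounds plus 3 SD (cut at about 18% in these data); inactive means the rest.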

What follows are compounds tested against Muscarinic acetylcholine receptor M5 (Homo sapiens) (UniProt P08912) (assay: CHRM5 PAMs potentiating acetylcholine calcium signal – CHO-K1 cells, Fluo-8 calcium fluorescence, primary screen (AID 624038)). Settings: CHO-K1 hM5, Fluo-8 calcium, ACh EC20 PAM; at 3 µM; active compounds read high; 0% = ACh EC20, 100% = ACh EC100.
Chain of Muscarinic acetylcholine receptor M5 (Homo sapiens) (P08912 whole entry, looked up): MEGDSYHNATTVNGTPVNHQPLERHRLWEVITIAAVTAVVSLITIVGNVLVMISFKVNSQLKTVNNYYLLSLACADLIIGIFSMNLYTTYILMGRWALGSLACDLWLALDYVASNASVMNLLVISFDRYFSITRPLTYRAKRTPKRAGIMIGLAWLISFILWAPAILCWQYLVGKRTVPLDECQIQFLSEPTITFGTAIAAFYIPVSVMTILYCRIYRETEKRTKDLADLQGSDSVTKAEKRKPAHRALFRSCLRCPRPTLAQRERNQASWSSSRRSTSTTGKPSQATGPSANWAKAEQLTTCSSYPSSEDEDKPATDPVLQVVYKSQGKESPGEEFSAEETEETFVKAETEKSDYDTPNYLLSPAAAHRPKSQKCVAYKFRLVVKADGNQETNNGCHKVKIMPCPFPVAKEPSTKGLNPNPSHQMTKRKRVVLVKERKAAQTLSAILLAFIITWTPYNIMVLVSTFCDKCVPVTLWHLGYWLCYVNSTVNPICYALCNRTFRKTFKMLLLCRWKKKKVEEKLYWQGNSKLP
Outline: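 Test system: CHO-K1 hM5 cells / Doses: single-point, 3 µM nominal / Times: Post-acetylcholine fluorescence recording 140 s / Technique: Fluo-8 calcium fluorescence / Measure: Max/basal fluorescence ratio as % of EC20–EC100 ACh window / Benchmarks: low control EC20 acetylcholine (0%), high control EC100 acetylcholine (100%) / Replicates: one well per compound, no replicates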
For `Cc1ccc(S(=O)(=O)N(C)C)cc1NC(=O)COC(=O)/C=C/c1cccs1`, the activation was 1.46%.
For `COCCNC(=O)C1CCN(C(=O)C2CC(=O)N(c3ccc(C)cc3)C2)CC1` (configuration not stated), the activation was 19.9% (active).
Compound `CCN(Cc1nc2ccccc2c(=O)[nH]1)Cc1cc(=O)oc2cc(C)c(C)cc12` has an activation of -12.3%.
`COC(=O)c1ccc(C)c(NC(=O)C2CC(=O)N(C3CCCC(C)C3C)C2)c1` (configuration not stated) gave an activation of 0.01%.
In the case of `CCOC(=O)C(C)N(c1ccccc1Cl)S(C)(=O)=O` (configuration not stated), the activation is reported as 4.74%.
For `CC(C)C(=O)Nc1ccc2c(c1)oc1ccccc12`, the activation was -7.04%.
For `COc1ccc(OC)c(S(=O)(=O)Nc2ccccc2F)c1`, the activation was -7.66%.
Compound `COc1ccc(C(C(=O)NCC2CCCO2)N(C(=O)Cn2nnc3ccccc32)c2ccc(NC(C)=O)cc2)cc1OC` (configuration not stated) has an activation of 5.16%.
Compound `CC(C)(C)n1nc(Cc2cccc3ccccc23)c(C#N)c1N` has an activation of -3.53%.
With `Cn1ncc2c(Nc3cccc4ccccc34)ncnc21` the activation was 43.5% (active).
With `C=CCOC(=O)c1ccccc1C(=O)OCC=C` the activation was 0.16%.
With `Cc1ccc(C(c2sc3nc(C)nn3c2O)N2CCN(c3ccc(F)cc3)CC2)cc1` (configuration not stated) the activation was 42.2% (active).
Work on `O=C(c1ccc(Br)o1)N1CCN(CCOc2ccccc2)CC1` yielded an activation of 4.96%.
In the case of `Cc1cccn2c(=O)c3cc(C(=O)NCCN4CCOCC4)c(=N)n(Cc4cccnc4)c3nc12`, the activation is reported as 28.1% (active).
`O=C(COc1ccc(Cl)cc1)NCCS(=O)(=O)N1CCN(c2ccc(F)cc2)CC1` gave an activation of -8.06%.
`CCN1CCN(C(=O)C2CCCN(S(=O)(=O)c3ccc(OC)c(OC)c3)C2)CC1` (configuration not stated) gave an activation of -3.07%.
Compound `S=C(Nc1ccc(Br)cc1Cl)N1CCC2(CC1)OCCO2` has an activation of -0.18%.
With `CCc1nnc(NS(=O)(=O)c2ccc(NC(=O)c3cccc(OC(F)(F)C(F)F)c3)cc2)s1` the activation was 18.4% (active).
Compound `Cc1nn(C)c(C)c1Sc1ccccc1N` has an activation of -3.24%.
Work on `CN1CCN(S(=O)(=O)c2ccc(Nc3ccc(F)cc3)nc2)CC1` yielded an activation of 11.7%.
Compound `Cc1nc2sc(C(c3ccco3)N3CCC4(CC3)OCCO4)c(O)n2n1` (configuration not stated) has an activation of 5.68%.
Work on `c1ccc(CCc2ccccn2)cc1` yielded an activation of -5.1%.
With `O=C(NNS(=O)(=O)c1ccc(Cl)cc1)C1CCN(Cc2ccccc2)CC1` the activation was -22.7%.
Compound `CC1CN(CCOc2ccccc2[N+](=O)[O-])CC(C)O1` (configuration not stated) has an activation of 8.76%.
`Cc1cc(N/N=C\c2ccc(Br)cc2)nc(-n2nc(C)cc2C)n1` was tested, and the activation was 20.4% (active).
`Cc1ccc(NC(=O)N2CCSc3ccccc32)cc1` was tested, and the activation was -6.2%.
With `CCCNCc1cc(OCC)c(OCC(=O)Nc2ccccc2)cc1Br` the activation was -3.11%.
With `CCOc1ccc(CCNC(=O)C(CC)n2nc(C)n3c(cc4sccc43)c2=O)cc1OCC` (configuration not stated) the activation was -4.37%.
For `Cc1cccc(-c2noc(-c3ccc(F)cc3)n2)c1`, the activation was 18.1% (active).
`Cc1ccc2[nH]c(=O)c(CN(C)S(=O)(=O)c3cccc4nonc34)cc2c1` gave an activation of 4.24%.
With `O=C(NCc1ccccc1)C1c2ccccc2OCC(=O)N1C1CC1` (configuration not stated) the activation was 6.75%.
In the case of `COc1ccc(CCNS(=O)(=O)c2ccc(C(=O)NCc3ccco3)cc2)cc1OC`, the activation is reported as 1.67%.
With `Cc1ccccc1C(=O)Nc1ccccc1Sc1ccccc1` the activation was -14.3%.
Work on `O=C(CS(=O)(=O)c1ccccc1)Nc1ccc(S(=O)(=O)Nc2ccccn2)cc1` yielded an activation of -5.27%.
In the case of `COc1ccc(NC(=O)CS(=O)(=O)c2ccccc2)cc1`, the activation is reported as 18.2% (active).
For `Cc1nc(Nc2ccccc2C)c2cnn(C)c2n1`, the activation was -2.69%.
In the case of `Nc1ccn(CC(=O)N2CCN(c3ccccn3)CC2)c(=O)n1`, the activation is reported as 19% (active).
In the case of `CCOc1ccc(N(C)S(=O)(=O)c2cnc[nH]2)cc1`, the activation is reported as 11.8%.
Work on `Nc1c(-c2ccc(F)cc2)cnn1C1CCS(=O)(=O)C1` (configuration not stated) yielded an activation of 0.13%.
In the case of `CCN(CC)S(=O)(=O)c1cc([N+](=O)[O-])ccc1N=Nc1c(O)n(C)c2ccccc12`, the activation is reported as -2.02%.
`CCOc1ccc(C(=O)NC2CCN(S(=O)(=O)CC)CC2)cc1` was tested, and the activation was 11.7%.
With `Cc1nn(Cc2ccc(F)cc2)c(C)c1NC(=O)c1cccnc1Cl` the activation was 24.4% (active).
`O=C(NC1CCN(C(=S)NCc2ccco2)CC1)c1ccc(F)cc1` showed an activation of -4.46%.
With `O=C(CC1(O)C(=O)N(CN2CCOCC2)c2ccccc21)c1ccccc1` (configuration not stated) the activation was 37.4% (active).
`CC(=O)Nc1ccc(S(=O)(=O)NCCc2ccccc2)cc1` gave an activation of -2.74%.
`COc1ccc(OC)c(S(=O)(=O)Nc2c(C)nn(C)c2C)c1` was tested, and the activation was 18.8% (active).
`CC1(C(=O)NS(=O)(=O)c2ccc(Cl)cc2)CCN1C(=O)CC1CCCC1` (configuration not stated) showed an activation of 0.43%.
Compound `COc1ccc(NC(=O)CSc2nnc(-c3ccccc3F)n2C2CC2)cc1S(N)(=O)=O` has an activation of 4.72%.
In the case of `CCOC(=O)c1c(NC(=O)NC(C)(C)C)sc2c1CCN(C)C2`, the activation is reported as -2.43%.
For `CCC1CCCCN1CCNC(=O)c1[nH]c(C)c(C(C)=O)c1C` (configuration not stated), the activation was 20.7% (active).
Work on `COc1ccc(CN(C(=O)c2cccs2)c2nccs2)cc1OC` yielded an activation of -13.5%.
In the case of `CCOC(=O)c1cnc2c(c(C)nn2CC)c1Cl`, the activation is reported as 0.72%.
Work on `COc1ccc(/C=N/NC(=O)C(C)N(c2ccc(OC)cc2)S(C)(=O)=O)cc1` (configuration not stated) yielded an activation of -7.14%.
For `CCCCc1ccc(NC(=O)NCc2cccnc2)cc1`, the activation was 2.66%.
`CC(C)(C)n1nnnc1C(c1ccc2ncccc2c1)N1CCSCC1` (configuration not stated) was tested, and the activation was -6.68%.
Compound `CCn1ccnc1CN(C)C(=O)c1ccc2nc(Cc3ccc(OC)cc3)oc2c1` has an activation of -3.69%.
Work on `O=C(/C=C/c1c(Cl)cccc1Cl)NCc1ccccc1` yielded an activation of 0.05%.
`COc1ccc2c(-c3ccccc3)cc(SCC(=O)N(C)C3CCS(=O)(=O)C3)nc2c1` (configuration not stated) showed an activation of -0.41%.
`CCN(CC)c1ccc(C2C3CCCCC3(O)CCN2CC(=O)Nc2ccccc2)cc1` (configuration not stated) showed an activation of -6.54%.
`COc1ccccc1NC(=O)c1c(Br)cnn1C` gave an activation of 0.59%.
Compound `O=C(CSc1nc2ncccc2[nH]1)Nc1ccc2c(c1)OCCO2` has an activation of -2.19%.
`CCN(CC(=O)Nc1c(F)cccc1F)C(=O)c1ccc(Sc2nncn2C)c([N+](=O)[O-])c1` showed an activation of 0.28%.
`O=C(CNC(=O)c1ccccc1F)c1ccc(Br)cc1` was tested, and the activation was 1.83%.
Compound `Cc1nn(C)c(C(=O)NNC(=S)NC2CCCCC2)c1Cl` has an activation of -3.58%.
`Cc1cc(C)c(OCCN2CC(C)OC(C)C2)c(Br)c1` (configuration not stated) was tested, and the activation was 23.1% (active).
With `C/C(=N\NC(=S)NC(C)C)c1ccc(C(C)(C)C)cc1` the activation was 8.71%.
`COC(=O)c1cccc([N+](=O)[O-])c1CS(=O)(=O)c1ccc(C)cc1` was tested, and the activation was -5.08%.
With `Cc1cc(C)n(-c2nnc(N3CCN(c4ccccc4)CC3)nn2)n1` the activation was -0.36%.
In the case of `CCNC(=S)NNC(=O)C1CCN(Cc2ccccc2)CC1`, the activation is reported as 22.7% (active).
For `CC(C)(C)OC(=O)C[C@@H]1C/C=C\C[C@@H](CC(=O)N[C@H](CO)Cc2ccccc2)C(=O)NCCOC1=O`, the activation was -2.01%.
`CC(CCc1ccccc1)NC(=O)COC(=O)c1ccc(F)cc1` (configuration not stated) gave an activation of -4.05%.
For `CCC(C)NC(=O)c1ccccc1NC(=O)c1ccccc1N(C)S(C)(=O)=O` (configuration not stated), the activation was 2.75%.
In the case of `CC(NCc1cccs1)C(=O)Nc1cc(Cl)cc(Cl)c1` (configuration not stated), the activation is reported as -6.98%.
For `O=C(CCn1c(=O)oc2ccccc21)Nc1ccon1`, the activation was 3.01%.
Compound `COc1cc(C2C3=C(CCCC3=O)OC3=C2C(=O)CCC3)ccc1OCC(=O)Nc1ccccc1` has an activation of -5.18%.
`Cc1cc(C)nc(SCc2nnc(SCC(=O)Nc3ncc(C)s3)n2Cc2ccco2)n1` gave an activation of -4.62%.
Work on `C=CC[C@@H](CC(=O)N[C@@H](CO)Cc1ccccc1)C(=O)N[C@H](COC(=O)[C@H](CC=C)CC(=O)OC(C)(C)C)Cc1ccccc1` yielded an activation of 12.5%.
Compound `CCOC(=O)C1CCCN(C(=O)c2ccc(C)c(F)c2)CC1` (configuration not stated) has an activation of 0.17%.
`COc1ccccc1N(C)C(=O)c1cc(S(=O)(=O)N2CCc3ccccc32)cn1C` was tested, and the activation was -2.97%.
`CCOC(=O)c1c(NC(=O)c2cccs2)sc(C)c1C` was tested, and the activation was 27.8% (active).
`O=C(NNS(=O)(=O)c1ccc(F)cc1)c1cnccn1` showed an activation of -12.5%.
Compound `Cc1ccc(C(C)(C)C)c(OCCCCN2CCCC2)c1` has an activation of -4.25%.
For `CC(NC(=O)c1cc2cc(Cl)ccc2oc1=N)c1ccccc1` (configuration not stated), the activation was 35.2% (active).
With `COC(=O)CNC(=O)c1ccccc1F` the activation was 22.4% (active).
Work on `O=C(COC(=O)CNC(=O)c1ccccc1F)NCC(F)(F)F` yielded an activation of 16.4%.
For `CCCCNC(=O)c1ccccc1NC(=O)C1=C(C)OCCS1`, the activation was -4.46%.
`Cc1cccc(OCC(=O)OCC(=O)Nc2ccc(Cl)cn2)c1` was tested, and the activation was 5.11%.
`CN1CCC(=NNC(=O)CN(c2cccc(Cl)c2)S(C)(=O)=O)CC1` gave an activation of 7.47%.
Work on `COc1ccccc1-n1c(SCC(=O)O)nc2sc3c(c2c1=O)CCC3` yielded an activation of 1.79%.
In the case of `CCN(CC)C(=O)CN(c1cccc(OC)c1)S(=O)(=O)c1ccc(C)cc1`, the activation is reported as 24% (active).
`CC(C)CN1CCNC(=O)C1CC(=O)N(C)CC1CCOCC1` (configuration not stated) showed an activation of 1.55%.
Compound `Oc1c(C(c2cccs2)N2CCN(c3ccc(F)cc3)CC2)sc2ncnn12` (configuration not stated) has an activation of -5.38%.
